Test results from ChEMBL document CHEMBL5042558, “Selective Macrocyclic Inhibitors of DYRK1A/B” (ACS Med Chem Lett, 2022).
Calls of active or inactive are those of the source. The calls are words filed in the database; no cut-off is given here.

Columns and labels:
CAL-27 [1] = test: Induction of apoptosis in human CAL-27 cells assessed as increase in cleaved-PARP level at 1 uM after 24 hrs by Immunoblot analysis relative to control; format: functional
CAL-27 [2] = test: Induction of apoptosis in human CAL-27 cells assessed as increase in cleaved-PARP level at 10 uM after 24 hrs by Immunoblot analysis relative to control; format: functional
FaDu = test: Antiproliferative activity against human FaDu cells assessed as reduction in cell viability at 10 uM measured after 72 hrs by Celltiter-Glo luminescent assay; format: functional
HEK-293T = test: Antiproliferative activity against human HEK293T cells assessed as reduction in cell viability at 10 uM measured after 72 hrs by Celltiter-Glo luminescent assay; format: toxicity, cell-based
CAL-27 [3] = test: Induction of apoptosis in human CAL-27 cells assessed as PARP level at 1 uM after 24 hrs by Immunoblot analysis relative to control; format: functional
CAL-27 [4] = test: Induction of apoptosis in human CAL-27 cells assessed as PARP level at 10 uM after 24 hrs by Immunoblot analysis relative to control; format: functional
CAL-27 [5] = test: Induction of apoptosis in human CAL-27 cells assessed as BCL-xL level at 1 uM after 24 hrs by Immunoblot analysis relative to control; format: functional
CAL-27 [6] = test: Induction of apoptosis in human CAL-27 cells assessed as BCL-xL level at 10 uM after 24 hrs by Immunoblot analysis relative to control; format: functional
CAL-27 [7] = test: Induction of apoptosis in human CAL-27 cells assessed as decrease in AKT phosphorylation at S473 residue at 0.5 uM after 24 hrs by Immunoblot analysis relative to control; format: functional; parameters: scale not given: the % may be the effect or the level left
CAL-27 [8] = test: Induction of apoptosis in human CAL-27 cells assessed as decrease in AKT phosphorylation at S473 residue at 1 uM after 24 hrs by Immunoblot analysis relative to control; format: functional; parameters: scale not given: the % may be the effect or the level left
CAL-27 [9] = test: Induction of apoptosis in human CAL-27 cells assessed as decrease in AKT phosphorylation at S473 residue at 5 uM after 24 hrs by Immunoblot analysis relative to control; format: functional; parameters: scale not given: the % may be the effect or the level left
CAL-27 [10] = test: Induction of apoptosis in human CAL-27 cells assessed as decrease in AKT phosphorylation at S473 residue at 10 uM after 24 hrs by Immunoblot analysis relative to control; format: functional; parameters: scale not given: the % may be the effect or the level left
CAL-27 [11] = test: Induction of apoptosis in human CAL-27 cells assessed as decrease in FOXO3A phosphorylation at serine 253 residue at 0.5 uM after 24 hrs by Immunoblot analysis relative to control; format: functional; parameters: scale not given: the % may be the effect or the level left
CAL-27 [12] = test: Induction of apoptosis in human CAL-27 cells assessed as decrease in FOXO3A phosphorylation at serine 253 residue at 1 uM after 24 hrs by Immunoblot analysis relative to control; format: functional; parameters: scale not given: the % may be the effect or the level left
CAL-27 [13] = test: Induction of apoptosis in human CAL-27 cells assessed as decrease in FOXO3A phosphorylation at serine 253 residue at 5 uM after 24 hrs by Immunoblot analysis relative to control; format: functional; parameters: scale not given: the % may be the effect or the level left
CAL-27 [14] = test: Induction of apoptosis in human CAL-27 cells assessed as decrease in FOXO3A phosphorylation at serine 253 residue at 10 uM after 24 hrs by Immunoblot analysis relative to control; format: functional; parameters: scale not given: the % may be the effect or the level left
[15] = target: Cyclin-dependent kinase 8 (Homo sapiens) (UniProt P49336); test: Inhibition of CDK8 (unknown origin) in human CAL-27 cells measured after 6 hrs by select screen kinase assay; format: cell-based
Chain of Cyclin-dependent kinase 8 (Homo sapiens) (P49336 whole entry): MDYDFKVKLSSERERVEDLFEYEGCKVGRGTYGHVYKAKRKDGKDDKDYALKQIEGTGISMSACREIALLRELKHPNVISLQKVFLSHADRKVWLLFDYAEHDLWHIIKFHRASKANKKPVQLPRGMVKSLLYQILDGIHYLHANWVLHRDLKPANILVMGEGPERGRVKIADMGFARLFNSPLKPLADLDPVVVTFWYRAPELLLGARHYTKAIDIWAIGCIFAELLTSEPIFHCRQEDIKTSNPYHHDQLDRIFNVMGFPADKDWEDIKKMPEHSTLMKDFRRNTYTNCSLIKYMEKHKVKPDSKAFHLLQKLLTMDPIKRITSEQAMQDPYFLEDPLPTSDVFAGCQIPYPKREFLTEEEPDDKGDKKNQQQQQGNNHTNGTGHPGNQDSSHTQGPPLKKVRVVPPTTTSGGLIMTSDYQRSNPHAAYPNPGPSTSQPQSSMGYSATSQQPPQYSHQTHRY
Procedure, shortened: (§1)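 Cellular kinase profiling by KiNativ in CAL27 head and neck squamous carcinoma cells. Cells were treated with compound at 1 μM for 6 h, then kinase engagement was profiled across the kinome by KiNativ.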

[16] = target: Cyclin-dependent kinase 19 (Homo sapiens) (UniProt Q9BWU1); test: Inhibition of […] (unknown origin) in human CAL-27 cells measured after 6 hrs by select screen kinase assay; format: cell-based; procedure, shortened: as §1
Chain of Cyclin-dependent kinase 19 (Homo sapiens) (Q9BWU1 whole entry): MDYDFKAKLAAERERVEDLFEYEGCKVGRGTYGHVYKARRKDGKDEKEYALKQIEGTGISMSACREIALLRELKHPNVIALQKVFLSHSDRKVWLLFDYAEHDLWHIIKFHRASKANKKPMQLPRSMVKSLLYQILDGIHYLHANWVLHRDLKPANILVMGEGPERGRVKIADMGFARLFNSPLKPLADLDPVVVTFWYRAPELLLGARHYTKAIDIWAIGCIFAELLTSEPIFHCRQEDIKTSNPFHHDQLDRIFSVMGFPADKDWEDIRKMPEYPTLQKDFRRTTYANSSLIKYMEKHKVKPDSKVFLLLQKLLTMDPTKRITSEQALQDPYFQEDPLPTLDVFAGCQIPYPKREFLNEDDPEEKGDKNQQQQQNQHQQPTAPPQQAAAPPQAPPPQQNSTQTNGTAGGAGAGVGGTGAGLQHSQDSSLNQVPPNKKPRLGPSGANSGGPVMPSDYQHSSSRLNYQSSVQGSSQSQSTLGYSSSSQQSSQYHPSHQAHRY

[17] = target: Dual specificity tyrosine-phosphorylation-regulated kinase 1B (Homo sapiens, UniProt Q9Y463); test: Inhibition of DYRK1B (unknown origin) measured after 6 hrs in presence of ATP by Z'-LYTE assay
Chain of Dual specificity tyrosine-phosphorylation-regulated kinase 1B (Q9Y463 whole entry): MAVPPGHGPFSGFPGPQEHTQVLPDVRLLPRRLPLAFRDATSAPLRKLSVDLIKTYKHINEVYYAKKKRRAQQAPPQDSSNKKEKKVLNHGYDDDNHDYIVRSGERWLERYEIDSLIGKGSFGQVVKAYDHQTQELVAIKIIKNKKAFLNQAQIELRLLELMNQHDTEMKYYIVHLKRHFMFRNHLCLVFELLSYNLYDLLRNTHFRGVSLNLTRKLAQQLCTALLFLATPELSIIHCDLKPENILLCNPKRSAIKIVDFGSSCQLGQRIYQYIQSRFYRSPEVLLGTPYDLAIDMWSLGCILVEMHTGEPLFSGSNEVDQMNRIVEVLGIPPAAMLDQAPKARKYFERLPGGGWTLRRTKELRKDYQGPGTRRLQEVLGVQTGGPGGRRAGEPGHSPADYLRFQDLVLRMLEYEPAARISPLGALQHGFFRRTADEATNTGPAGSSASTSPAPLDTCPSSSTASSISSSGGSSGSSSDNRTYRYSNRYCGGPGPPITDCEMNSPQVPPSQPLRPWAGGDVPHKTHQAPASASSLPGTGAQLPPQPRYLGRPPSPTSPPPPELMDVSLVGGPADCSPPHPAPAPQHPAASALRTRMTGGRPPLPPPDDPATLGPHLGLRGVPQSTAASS

[18] = target: Receptor-type tyrosine-protein kinase FLT3 (Homo sapiens, UniProt P36888); test: Inhibition of FLT3 (unknown origin) at 1 uM by kinome scan method
Chain of Receptor-type tyrosine-protein kinase FLT3 (P36888 whole entry): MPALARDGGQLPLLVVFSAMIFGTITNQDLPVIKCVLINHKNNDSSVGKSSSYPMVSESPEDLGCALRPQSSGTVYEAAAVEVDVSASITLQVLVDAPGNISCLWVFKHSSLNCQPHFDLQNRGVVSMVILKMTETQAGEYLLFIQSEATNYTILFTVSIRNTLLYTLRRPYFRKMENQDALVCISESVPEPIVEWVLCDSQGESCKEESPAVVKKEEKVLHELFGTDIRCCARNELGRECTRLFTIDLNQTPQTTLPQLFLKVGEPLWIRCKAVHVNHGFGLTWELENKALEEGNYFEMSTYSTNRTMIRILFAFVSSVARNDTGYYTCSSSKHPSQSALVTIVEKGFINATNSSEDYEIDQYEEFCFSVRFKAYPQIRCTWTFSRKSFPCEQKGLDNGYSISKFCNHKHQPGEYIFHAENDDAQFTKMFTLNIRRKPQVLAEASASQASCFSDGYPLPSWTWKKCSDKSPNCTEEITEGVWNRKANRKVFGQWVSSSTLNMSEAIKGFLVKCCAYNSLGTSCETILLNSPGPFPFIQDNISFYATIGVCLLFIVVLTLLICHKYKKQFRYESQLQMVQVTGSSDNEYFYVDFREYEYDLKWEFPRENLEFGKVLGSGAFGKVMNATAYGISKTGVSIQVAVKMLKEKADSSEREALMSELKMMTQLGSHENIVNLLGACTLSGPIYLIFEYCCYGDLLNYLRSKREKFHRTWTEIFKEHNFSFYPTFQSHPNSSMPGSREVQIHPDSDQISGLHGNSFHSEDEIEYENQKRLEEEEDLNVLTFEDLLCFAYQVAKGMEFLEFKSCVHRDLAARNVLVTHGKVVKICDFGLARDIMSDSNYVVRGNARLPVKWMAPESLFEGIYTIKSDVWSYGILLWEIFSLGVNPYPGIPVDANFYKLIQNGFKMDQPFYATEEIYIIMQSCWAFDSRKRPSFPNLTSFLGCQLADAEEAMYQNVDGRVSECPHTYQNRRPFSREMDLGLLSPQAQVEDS

[19] = target: Myosin light chain kinase, smooth muscle (Homo sapiens, UniProt Q15746); test: Inhibition of MYLK (unknown origin) at 1 uM by kinome scan method
Chain of Myosin light chain kinase, smooth muscle (Q15746 whole entry): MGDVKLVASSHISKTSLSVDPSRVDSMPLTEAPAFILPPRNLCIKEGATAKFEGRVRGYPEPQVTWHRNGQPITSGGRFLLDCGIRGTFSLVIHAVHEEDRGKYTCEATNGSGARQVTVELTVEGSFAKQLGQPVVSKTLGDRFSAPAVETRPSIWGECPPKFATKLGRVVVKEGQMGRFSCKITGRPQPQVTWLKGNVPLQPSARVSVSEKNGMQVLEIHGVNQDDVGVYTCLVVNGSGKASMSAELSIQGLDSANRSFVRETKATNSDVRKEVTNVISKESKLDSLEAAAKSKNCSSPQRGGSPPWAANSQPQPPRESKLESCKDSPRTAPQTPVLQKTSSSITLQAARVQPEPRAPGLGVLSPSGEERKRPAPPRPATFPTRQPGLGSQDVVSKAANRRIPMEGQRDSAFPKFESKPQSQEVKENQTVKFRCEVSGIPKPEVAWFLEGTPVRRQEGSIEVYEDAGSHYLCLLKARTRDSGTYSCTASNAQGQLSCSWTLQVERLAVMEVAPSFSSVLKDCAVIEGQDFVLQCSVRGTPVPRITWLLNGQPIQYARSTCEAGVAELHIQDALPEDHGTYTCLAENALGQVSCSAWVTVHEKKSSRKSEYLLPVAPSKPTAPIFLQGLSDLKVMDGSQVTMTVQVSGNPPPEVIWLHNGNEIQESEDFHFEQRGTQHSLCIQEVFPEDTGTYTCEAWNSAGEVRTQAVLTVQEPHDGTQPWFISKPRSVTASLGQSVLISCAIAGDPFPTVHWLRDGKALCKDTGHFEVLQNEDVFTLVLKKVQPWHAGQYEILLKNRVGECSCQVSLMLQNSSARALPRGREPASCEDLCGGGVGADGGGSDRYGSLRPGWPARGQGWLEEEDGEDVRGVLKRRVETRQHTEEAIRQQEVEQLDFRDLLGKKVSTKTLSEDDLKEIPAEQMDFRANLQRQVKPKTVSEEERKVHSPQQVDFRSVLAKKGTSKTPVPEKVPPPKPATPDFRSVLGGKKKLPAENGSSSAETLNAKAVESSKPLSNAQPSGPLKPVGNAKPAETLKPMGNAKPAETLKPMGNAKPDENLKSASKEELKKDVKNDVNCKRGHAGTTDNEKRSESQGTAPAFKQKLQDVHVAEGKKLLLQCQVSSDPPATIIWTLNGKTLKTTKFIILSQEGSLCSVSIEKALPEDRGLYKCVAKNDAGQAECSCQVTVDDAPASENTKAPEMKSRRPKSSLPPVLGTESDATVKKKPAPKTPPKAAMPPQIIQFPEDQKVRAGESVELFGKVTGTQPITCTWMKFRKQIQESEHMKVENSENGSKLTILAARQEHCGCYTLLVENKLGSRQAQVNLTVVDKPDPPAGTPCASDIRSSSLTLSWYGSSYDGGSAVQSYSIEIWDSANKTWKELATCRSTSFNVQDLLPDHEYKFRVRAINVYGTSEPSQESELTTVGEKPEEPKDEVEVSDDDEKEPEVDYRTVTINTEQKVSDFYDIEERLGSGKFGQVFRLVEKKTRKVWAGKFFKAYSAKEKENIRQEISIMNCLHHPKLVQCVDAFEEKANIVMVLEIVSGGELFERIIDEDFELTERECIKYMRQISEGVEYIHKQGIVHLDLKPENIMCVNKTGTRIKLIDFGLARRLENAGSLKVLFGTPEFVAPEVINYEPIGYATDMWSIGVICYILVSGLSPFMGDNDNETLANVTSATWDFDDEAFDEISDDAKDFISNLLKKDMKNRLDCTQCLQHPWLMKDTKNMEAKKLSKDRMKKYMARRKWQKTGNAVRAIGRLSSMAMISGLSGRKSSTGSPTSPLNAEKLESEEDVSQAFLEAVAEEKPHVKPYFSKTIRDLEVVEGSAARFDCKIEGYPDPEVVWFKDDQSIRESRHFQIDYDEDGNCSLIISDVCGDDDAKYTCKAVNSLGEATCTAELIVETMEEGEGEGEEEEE

[20] = Half life in C57BL/6 mouse at 5 mg/kg, iv measured upto 8 hrs by LC-MS/MS analysis; format: ADME, organism-based; conditions: in vivo
[21] = Half life in C57BL/6 mouse at 10 mg/kg, po measured upto 8 hrs by LC-MS/MS analysis; format: ADME, organism-based; conditions: in vivo
[22] = AUC (0-infinity) in C57BL/6 mouse at 5 mg/kg, iv measured upto 8 hrs by LC-MS/MS analysis; format: ADME, organism-based; parameters: route intravenous, dose 5 mg/kg, time <=8; conditions: in vivo
[23] = AUC (0-infinity) in C57BL/6 mouse at 10 mg/kg, po measured upto 8 hrs by LC-MS/MS analysis; format: ADME, organism-based; parameters: route oral, dose 10 mg/kg, time <=8; conditions: mouse, in vivo, 8 h
[24] = Clearance in C57BL/6 mouse at 5 mg/kg, iv measured upto 8 hrs by LC-MS/MS analysis; format: ADME, organism-based; conditions: in vivo
[25] = Cmax in C57BL/6 mouse at 10 mg/kg, po measured upto 8 hrs by LC-MS/MS analysis; format: ADME, organism-based; parameters: route oral, dose 10 mg/kg, time <=8; conditions: in vivo
[26] = Oral bioavailability in C57BL/6 mouse at 10 mg/kg measured upto 8 hrs by LC-MS/MS analysis; format: ADME, organism-based; conditions: mouse, in vivo, 10 mg/kg, 8 h

IC50 [17]	SMILES	Activity (CAL-27 [1])	Activity (CAL-27 [2])	Activity (HEK-293T)	Activity (CAL-27 [3])	Activity (CAL-27 [4])	Activity (CAL-27 [5])	Activity (CAL-27 [6])	other results
–	COc1ccc2c(c1)[nH]c1c(C)nccc12 [HARMINE]	139%	210%	Active	113%	141%	92%	93%	Activity (FaDu): inactive; Activity (CAL-27 [7]): 64%; Activity (CAL-27 [8]): 93%; Activity (CAL-27 [9]): 133%; Activity (CAL-27 [10]): 143%; Activity (CAL-27 [11]): 82%; Activity (CAL-27 [12]): 107%; Activity (CAL-27 [13]): 110%; Activity (CAL-27 [14]): 90%; inhibition [15]: Active; inhibition [16]: Active
–	COc1c2c(nn1C)CN(C(C)C)C(=O)CCCn1cc(c(C(F)(F)F)n1)-c1c[nH]c3ncc-2cc13	140%	538%	–	110%	112%	130%	84%	–
929 nM	CN1Cc2nn(C)c(C#N)c2-c2cnc3[nH]nc(c3c2)-c2cn(nc2C(F)(F)F)CCCC1=O	–	–	–	–	–	–	–	–
–	COc1c2c(nn1C)CN(C(C)C)C(=O)CCCn1cc(c(C(F)(F)F)n1)-c1c(C)[nH]c3ncc-2cc13	119%	145%	–	113%	117%	79%	61%	–
18 nM	CN1Cc2nn(C)c(C#N)c2-c2cnc3[nH]cc(c3n2)-c2cn(nc2C(F)(F)F)CCCC1=O	–	–	–	–	–	–	–	–
–	CN1Cc2nn(C)c(C#N)c2-c2cnc3[nH]cc(c3c2)-c2cn(nc2C(F)(F)F)CCCC1=O	–	–	Non-Toxic	–	–	–	–	IC50 [18]: 354 nM; IC50 [19]: 334 nM; half-life [20]: 18 min; half-life [21]: 120 min; AUC [22]: 504.9 ng·h/mL; AUC [23]: 23.6 ng·h/mL; clearance [24]: 167 mL/min/kg; Cmax [25]: 11.6 µM; F [26]: 1.1%
